Screening data from PubChem.
UBC9 SUMO inh – inhibitors of human SUMOylation (UBC9); P63279; HTRF SUMOylation assay, SAE1/SAE2 + UBC9, in vitro; inhibition, % at 35 µM; actives 0.36% (n = 290,000); AID 2006; in the data active means inhibition above about 50%, passing the limit was not always enough
Target sequence (P63279 whole entry, looked up): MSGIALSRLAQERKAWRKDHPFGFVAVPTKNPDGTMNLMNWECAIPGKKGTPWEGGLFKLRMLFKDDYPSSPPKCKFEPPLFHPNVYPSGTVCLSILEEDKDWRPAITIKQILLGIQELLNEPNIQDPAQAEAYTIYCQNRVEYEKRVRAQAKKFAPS
HCV core dimer – HCV core protein dimerization inhibition; TR-FRET GST/Flag-core106 dimerization, 1536-well; inhibition, % at 5 µM; actives 0.33% (n = 300,000); AID 1899;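 active means inhibition above the mean of all tested compounds plus 3 SD, set per screening campaign, cut at about 45% in these data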
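Material: Tagged HCV core106 pair (GST and Flag) | Amount: GST-core106 13.5 nM, Flag-core106 17 nM | Medium: KF-containing HEPES buffer, pH 7.45, DTT, CHAPS, BSA | Reagent: Eu donor and XL665 acceptor anti-tag antibodies | Schedule: 4 h at 22.5 °C | Technique: Time-resolved FRET, ex 340 nm, em 617 and 671 nm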
VIM-2 inhibitor – blocks Pseudomonas aeruginosa VIM-2 metallo-beta-lactamase; purified VIM-2, nitrocefin hydrolysis, epi-absorbance fluorescence; inhibition, % at 5.6 µM; actives 0.89% (n = 290,000); AID 1527;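 active means inhibition above the mean of all tested compounds plus 3 SD, cutoff set per screening run, cut at about 7.5% in these data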;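 further: red hydrolysis product quenches plate fluorescence so inhibitors raise well fluorescence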
HCV NS3 hel inh – HCV NS3 helicase inhibition | NS3 helicase DNA unwinding, Cy5 molecular beacon fluorescence | inhibition, % at 10.9 µM | actives 0.56% (n = 290,000);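 active means inhibition above the mean of all tested compounds plus 3 SD, set per campaign, cut at about 35% in these data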
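System: NS3 helicase fragment of HCV / Schedule: 1 h at 25 °C / Control set: DMSO alone as 0% and 110 µM thioflavine S as 100% / Reagent: Cy5/quencher beacon DNA duplex and ATP to start / Technique: Cy5 fluorescence / Replication: singlicate / Evaluation: % inhibition of end-to-start signal ratio versus controls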
IMP-1 inhibitor – inhibitors of Pseudomonas aeruginosa IMP-1 metallo-beta-lactamase | inhibition, % at 5.6 µM | actives 0.45% (n = 290,000) | AID 1556 | purified IMP-1, nitrocefin hydrolysis, epi-absorbance fluorescence;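 active means inhibition above the mean plus 3 SD of all compounds in the same screening run, cut at about 4.5% in these data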
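System: Purified recombinant IMP-1 metallo-beta-lactamase enzyme | Measured by: Fluorescence quenching readout, ex 480/em 530 nm | Replication: Singlicate | Incubation: 15 min preincubation plus 25 min reaction at 25 °C | Evaluation: Percent inhibition from optical density relative to buffer-blank wells | Benchmarks: DMSO with and without IMP-1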
PHOSPHO1 inh – inhibitors of human PHOSPHO1 phosphatase; inhibition, % at 13.3 µM; Q8TCT1; actives 1.1% (n = 290,000); AID 1565; recombinant PHOSPHO1, absorbance phosphatase assay; in the data active means inhibition above about 60%
Target sequence (Q8TCT1 whole entry, looked up): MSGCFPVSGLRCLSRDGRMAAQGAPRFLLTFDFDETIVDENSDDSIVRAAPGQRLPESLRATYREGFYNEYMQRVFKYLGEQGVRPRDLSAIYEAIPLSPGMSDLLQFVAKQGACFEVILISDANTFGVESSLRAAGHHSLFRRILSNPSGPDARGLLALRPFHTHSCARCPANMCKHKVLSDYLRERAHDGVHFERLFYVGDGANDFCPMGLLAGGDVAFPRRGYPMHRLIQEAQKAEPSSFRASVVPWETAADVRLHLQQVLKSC
A number is an active result; - = inactive; . = no result given. An excerpt weighted towards active compounds, which were near 3.1% of everything screened.

SMILES	UBC9 SUMO inh	HCV core dimer	VIM-2 inhibitor	HCV NS3 hel inh	IMP-1 inhibitor	PHOSPHO1 inh
CC(NCC1(N2CCOCC2)CCCCC1)C(=O)Nc1ccc(Cl)cc1Cl (stereo unspecified)	-	-	-	-	-	-
CCC(=O)N1N=C(c2ccc(Cl)cc2)CC1c1ccco1 (stereo unspecified)	-	-	9.5	-	-	-
O=C(Nc1ccc(Cl)cc1)N(Cc1nnc2n1CCCCC2)c1ccccc1	-	-	-	-	5.4	-
CN(c1ccccc1)S(=O)(=O)c1nnc(NC(=O)C2CCCCC2)s1	-	-	-	-	-	70.0
CC(=O)c1ccc(NC(=O)CCc2c(C)nc3ncnn3c2C)cc1	-	.	-	-	-	-
O=C(O)CSc1ncnc2c1sc1nc(-c3ccccc3)c3c(c12)CCC3	-	-	-	-	9.4	-
O=C(C1CC1)N1CCc2cc(S(=O)(=O)NCCCN3CCCCC3)ccc21	-	-	-	-	-	-
C=CCNc1nc(NC(C)(C)CO)nc(OCC)n1	-	-	-	-	28	-
CCn1c2ccccc2c2cc(NC(=O)CSc3nnc(-c4cccc(OC)c4)n3N)ccc21	-	-	-	-	-	-
Cc1oc(-c2ccccc2Cl)cc1-c1nn2c(-c3ccco3)nnc2s1	-	.	.	.	.	71.9
Cc1c(O)c(CN2CCCC2)cc2c1oc(=O)c1ccccc12	-	-	9.0	-	-	-
Cc1cccc(NS(=O)(=O)c2ccc(C(=O)NCCCN3CCCC3=O)cc2)c1C	.	-	.	.	.	.
Cc1cccc2nc(CNC(=O)C3CCC(=O)N(Cc4ccccc4F)C3)cn12 (stereo unspecified)	-	-	-	-	-	-
COc1ccc(S(=O)(=O)N2CCC(C(=O)NC3CC(C)(C)NC(C)(C)C3)CC2)cc1	.	-	-	-	-	69.7
O=C(Nc1nc2ccc(F)cc2s1)C1CCN(S(=O)(=O)c2cc([N+](=O)[O-])ccc2Cl)CC1	-	46	-	-	-	-
CC1=C(C)NC(=S)SC1	-	-	-	-	-	73
O=C(NCc1cnc2ccccn12)C1CCC(=O)N(Cc2ccccc2F)C1 (stereo unspecified)	-	.	-	-	-	66
CC(C)C[C@@H](CO)N1CCN(Cc2cccc(C#N)c2)CCC1=O	-	-	-	-	-	-
CCC(C)NC(=O)c1cc2c(=O)n(CC)c3ccccc3c2s1 (stereo unspecified)	-	-	8.0	-	-	-
COCCn1c(C)cc(C(=O)CSc2nc3ccccc3o2)c1C	-	-	-	-	-	97.8
Cc1ccsc1/C=N/n1c(-c2ccco2)n[nH]c1=S	-	-	-	-	-	62.0
C#CCN(C(=O)c1ccc(OC)c(OC2CCN(C(C)C)CC2)c1)C1CCCCC1	-	.	-	-	-	-
CN(C)c1ccc(C(CNC(=O)c2ccc(-c3ccccc3)cc2)N2CCOCC2)cc1 (stereo unspecified)	.	-	.	.	.	.
O=C(NNC(=S)Nc1ccc(F)cc1)c1ccccc1OC(F)F	-	-	-	-	-	88
Cc1cc(C)n2nc(C(=O)Nc3ccc4c(c3)OCO4)cc2n1	-	-	-	-	4.7	-
SMILES	UBC9 SUMO inh	HCV core dimer	VIM-2 inhibitor	HCV NS3 hel inh	IMP-1 inhibitor	PHOSPHO1 inh
CCn1c2ccccc2c2cc(NC(=O)CSc3nnc(-c4ccc(OC)c(OC)c4)n3N)ccc21	-	-	-	-	-	-
COc1ccccc1NS(=O)(=O)c1cccc(-n2c(O)c(C=Nc3ccccc3C(=O)O)c3ccccc3c2=O)c1	-	-	-	-	-	-
CCOc1ccc(-c2nc(=S)[nH][nH]2)cc1	-	-	-	-	-	100.3
CCCN(C(=O)c1ccco1)c1nnc(-c2ccccc2C)s1	-	-	-	-	-	-
COc1ccc(-n2c(SCC(=O)Nc3ccccc3)nnc2-c2ccc(NS(=O)(=O)c3ccc(C)cc3)cc2)cc1	-	51.7	-	-	-	-
O=C(NCc1ccccc1Cl)c1ccc(Cn2cc(C(F)(F)F)ccc2=O)cc1	-	-	-	-	-	65
CCn1c(SCC(=O)c2ccc3ccccc3c2)nnc1-c1ccco1	-	-	-	-	-	73
O=C(CSc1nnc(-c2cccnc2)o1)N1CCCCC1	-	-	-	-	-	-
O=c1cc(CCl)nc2sc3ccccc3n12	-	-	-	-	-	-
N#CCc1ccc(OC(=O)c2ccncc2)cc1	.	-	.	.	.	.
Cc1cc(Cl)ccc1OCC(=O)Nc1ccccc1C(=O)N1CCOCC1	-	-	-	-	-	61.0
CC(C)(C)C(=O)Nc1ccc(Cc2ccncc2)cc1	.	-	-	-	-	.
O=C(CSCCO)Nc1cccc(C(F)(F)F)c1	-	-	-	-	-	-
Cc1ccnc(NC(=O)Cn2c(=O)oc3ccccc32)c1	-	-	-	-	-	-
CN1CCN(C(CNC(=O)c2ccc(Br)o2)c2ccc(F)cc2)CC1 (stereo unspecified)	.	-	.	.	.	.
COc1ccc(OC)c(/C=C/C(=O)NCCc2nc3ccccc3[nH]2)c1	-	-	-	-	-	-
CCC1(C)Cc2c(sc3c2c2ncnn2c2nnc(SCC(=O)NCc4ccco4)n32)CO1 (stereo unspecified)	-	-	-	-	-	65
COc1ccc(Cc2nnc(NC(=O)C3CCCO3)s2)cc1 (stereo unspecified)	-	-	-	-	-	-
N#CCCN1CCN(Cc2ccccc2)CCC1=O	-	-	-	-	-	-
CCOCCCn1c(SCc2ccccc2)nnc1-c1ccncc1	-	-	-	-	-	-
O=c1[nH]c(SCc2ccccc2)nc2[nH]ncc12	-	-	-	-	-	64
CCCN(CCC)S(=O)(=O)c1ccc(C(=O)Nc2ccc(S(=O)(=O)Nc3nnc(CC)s3)cc2)cc1	-	.	-	-	-	-
COc1cc(C2C=C(c3cccs3)Nc3ncnn32)cc(OC)c1OC (stereo unspecified)	53	.	-	-	-	-
COC(=O)C1=C(C)N(C)C(=O)/C1=C\c1ccco1	-	-	-	-	-	-
N#C/C(=C\c1ccc(OCc2ccc(Cl)cc2)cc1)C(=O)Nc1cccc(C(=O)O)c1	54.2	-	-	-	-	-
SMILES	UBC9 SUMO inh	HCV core dimer	VIM-2 inhibitor	HCV NS3 hel inh	IMP-1 inhibitor	PHOSPHO1 inh
Cc1ccc2nc(NC(=O)C3CCN(S(=O)(=O)c4cc([N+](=O)[O-])ccc4Cl)CC3)sc2c1	-	66	-	-	-	-
Clc1ccc(-c2ccc(-c3nn4c(-c5ccco5)nnc4s3)o2)cc1	.	-	-	-	-	.
CCC1=[N+](CC(=O)c2ccc(C)cc2)CCn2c(C)ccc21	-	-	-	-	-	-
Cc1cc(C)c(-c2csc(NC(=O)C3=NN(c4ccccc4)C(=O)CC3)n2)c(C)c1	-	46	-	-	-	-
Clc1ccccc1-c1nnc2sc(-c3ccncc3)nn12	-	-	-	-	-	-
Cn1c(COc2ccc(F)cc2)nnc1SCC(=O)NC1CC1	-	-	-	-	-	-
Fc1ccccc1NC(=S)Nc1ccc(CN2CCOCC2)cc1	-	-	-	-	-	-
